Test results: ChEMBL document CHEMBL1629527, “In vitro antifungal activities of bis(alkylpyridinium)alkane compounds against pathogenic yeasts and molds” (Antimicrob Agents Chemother, 2010)

Assays:
Assay type in all cases: functional
Cryptococcus neoformans [1] = assay: Antifungal activity against Cryptococcus neoformans ATCC 90112 after 24 to 72 hrs by broth microdilution method
In short: (§1)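 Broth microdilution MIC per CLSI M27-A3 (yeasts) or M38-A2 (molds). RPMI 1640 with L-glutamine, without bicarbonate, buffered to pH 7.0 with 0.165 M MOPS. Final test range for the compounds was 0.175–87.5 μM. Incubation at 35°C with visual reading at 24–72 h. MIC was the lowest concentration giving 100% inhibition versus the growth control (azoles 50% or 100%, by organism). Each isolate was run in duplicate in two independent experiments.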

Lomentospora prolificans = assay: Antifungal activity against Scedosporium prolificans 05-203060 after 48 to 72 hrs
In short: (§2)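 CLSI M38-A2 broth microdilution for molds in RPMI 1640 with L-glutamine and no bicarbonate, buffered with 0.165 M MOPS to pH 7.0. Compounds were dissolved in water and tested at 0.175–87.5 μM final, 35°C, up to 7 days. MIC was read visually as 100% inhibition versus growth control. For MFC, clear wells were plated on SDA and the lowest concentration with no colonies taken. Each isolate was run in duplicate, two independent experiments.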

Candida albicans [2] = assay: Antifungal activity against Candida albicans after 24 to 72 hrs by broth microdilution method
In short: (§3)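 CLSI M27-A3 broth microdilution for yeasts in RPMI 1640 with L-glutamine and no bicarbonate, buffered with 0.165 M MOPS to pH 7.0. Compounds were dissolved in water and tested at 0.175–87.5 μM final, 35°C. MIC was read visually at 24–72 h as 100% inhibition versus growth control. For MFC, 30 μl from clear wells went onto SDA at 35°C for 48–72 h, reading the lowest concentration without colonies. Duplicates, two independent runs.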

[3] = test system: Meyerozyma guilliermondii; assay: Antifungal activity against Candida guilliermondii after 48 to 72 hrs; details: for MFC: Meyerozyma guilliermondii
In short: (§4)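 MFC: after the MIC read, 30-μl aliquots from each well without visible growth were plated onto Sabouraud dextrose agar and incubated at 35°C. Reading was at 48–72 h for yeasts and up to 7 days for molds. MFC was the lowest concentration with no colonies.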

Aspergillus flavus = assay: Antifungal activity against Aspergillus flavus 05-203758 after 48 to 72 hrs; in short: as §2
Candida parapsilosis [4] = assay: Antifungal activity against Candida parapsilosis after 24 to 72 hrs by broth microdilution method; details: Lodderomyces parapsilosis; in short: as §1
Nakaseomyces glabratus [5] = assay: Antifungal activity against Candida glabrata 04-202345 after 48 to 72 hrs; in short: as §4
[6] = Antifungal activity against Paecilomyces lilacinus 05-200601 after 24 to 72 hrs by broth microdilution method; details: Purpureocillium lilacinum
In short: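 Mold isolates subcultured on potato dextrose agar, then tested by CLSI M38-A2 broth microdilution in RPMI 1640 (L-glutamine, no bicarbonate) buffered to pH 7.0 with 0.165 M MOPS. Compounds were dissolved in water and tested at a final 0.175–87.5 μM. Plates were incubated at 35°C. MIC was read visually as the lowest concentration giving 100% inhibition versus the growth control. Each isolate was run in duplicate in two independent experiments.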

Exophiala spinifera = assay: Antifungal activity against Exophiala spinifera 03-200803 after 48 to 72 hrs; in short: as §2
Candida parapsilosis [7] = assay: Antifungal activity against Candida parapsilosis 04-202398 after 48 to 72 hrs; details: Lodderomyces parapsilosis; in short: as §3
Cryptococcus neoformans [8] = assay: Antifungal activity against Cryptococcus neoformans after 48 to 72 hrs; details: for MFC: Cryptococcus neoformans; in short: as §4
Aspergillus fumigatus [9] = assay: Antifungal activity against Aspergillus fumigatus ATCC 204305 after 48 to 72 hrs; in short: as §2
Nakaseomyces glabratus [10] = assay: Antifungal activity against Candida glabrata after 24 to 72 hrs by broth microdilution method; in short: as §1
Candida tropicalis [11] = assay: Antifungal activity against Candida tropicalis after 24 to 72 hrs by broth microdilution method; in short: as §1
Candida tropicalis [12] = assay: Antifungal activity against Candida tropicalis 04-202361 after 48 to 72 hrs; in short: as §3
Candida albicans [13] = assay: Antifungal activity against Candida albicans after 48 to 72 hrs; details: for MFC: Candida albicans; in short: as §4
Candida parapsilosis [14] = assay: Antifungal activity against Candida parapsilosis ATCC 22019 after 24 to 72 hrs by broth microdilution method; details: Lodderomyces parapsilosis; in short: as §1
Candida parapsilosis [15] = assay: Antifungal activity against Candida parapsilosis ATCC 22019 after 48 to 72 hrs; details: Lodderomyces parapsilosis; in short: as §4
Pichia kudriavzevii [16] = assay: Antifungal activity against Candida krusei […] after 48 to 72 hrs; in short: as §4
[17] = Antifungal activity against Exophiala jeanselmei 03-200268 after 48 to 72 hrs; in short: as §2
Pichia kudriavzevii [18] = assay: Antifungal activity against Candida krusei ATCC 6258 after 48 to 72 hrs; in short: as §4
Aspergillus terreus = assay: Antifungal activity against Aspergillus terreus 05-202844 after 48 to 72 hrs; in short: as §4
Pichia kudriavzevii [19] = assay: Antifungal activity against Candida krusei ATCC 9258 after 24 to 72 hrs by broth microdilution method; in short: as §1
[20] = test system: Cunninghamella bertholletiae; assay: Antifungal activity against Cunninghamella bertholletiae 99-12187 after 48 to 72 hrs; details: in the assay text read “for up to 7 days” for “after 48 to 72 hrs”; in short: as §4
Aspergillus fumigatus [21] = assay: Antifungal activity against Aspergillus fumigatus 05-203114 after 48 to 72 hrs; in short: as §2
Candida albicans [22] = assay: Antifungal activity against Candida albicans ATCC 90028 after 48 to 72 hrs; in short: as §4
Candida albicans [23] = assay: Antifungal activity against Candida albicans ATCC 10231 after 48 to 72 hrs; in short: as §4

MIC (Cryptococcus neoformans [1]) | MIC50 (Candida albicans [2]) | MIC90 (Candida albicans [2]) | MIC (Candida parapsilosis [4]) | MIC50 (Candida parapsilosis [4]) | MIC90 (Candida parapsilosis [4]) | MIC [6] | MIC (Nakaseomyces glabratus [10]) | MIC50 (Nakaseomyces glabratus [10]) | MIC90 (Nakaseomyces glabratus [10]) | MIC (Candida tropicalis [11]) | MIC50 (Candida tropicalis [11]) | MIC90 (Candida tropicalis [11]) | Compound | MFC50 [3] | MFC90 [3] | MFC [3] | MFC50 (Cryptococcus neoformans [8]) | MFC90 (Cryptococcus neoformans [8]) | MFC (Cryptococcus neoformans [8]) | MFC50 (Candida albicans [13]) | further results
1.48 µg/mL | 1.48 µg/mL | 1.48 µg/mL | > 47 µg/mL | > 47 µg/mL | > 47 µg/mL | > 47.3 µg/mL | 0.701 µg/mL | 0.75 µg/mL | 0.75 µg/mL | 0.702 µg/mL | 0.75 µg/mL | 0.75 µg/mL | CCCCCc1cc[n+](CCCCCCCCCCCC[n+]2ccc(CCCCC)cc2)cc1.[Cl-].[Cl-] | 0.75 µg/mL | 0.75 µg/mL | 0.38 µg/mL | 1.48 µg/mL | 47 µg/mL | 1.48 µg/mL | 1.48 µg/mL | MFC (Lomentospora prolificans): 2.96 µg/mL; MFC (Candida parapsilosis [15]): 1.48 µg/mL; MFC (Pichia kudriavzevii [16]): 11.8 µg/mL; MFC [17]: 2.96 µg/mL; MFC (Pichia kudriavzevii [18]): 11.8 µg/mL; MFC90 (Candida albicans [13]): 1.48 µg/mL; MFC (Candida albicans [13]): 0.75 µg/mL; MIC (Candida parapsilosis [14]): 0.74 µg/mL; MFC (Aspergillus terreus): 11.8 µg/mL; MIC (Pichia kudriavzevii [19]): 5.9 µg/mL
0.79 µg/mL | 1.56 µg/mL | 1.56 µg/mL | 28.6 µg/mL | 24.9 µg/mL | 49.5 µg/mL | 50.7 µg/mL | 0.739 µg/mL | 0.79 µg/mL | 0.79 µg/mL | 1.18 µg/mL | 1.56 µg/mL | 1.56 µg/mL | CCCCCCc1cc[n+](CCCCCCCCCCCC[n+]2ccc(CCCCCC)cc2)cc1.[Cl-].[Cl-] | 0.79 µg/mL | 1.56 µg/mL | 0.39 µg/mL | 0.79 µg/mL | 12.45 µg/mL | 0.79 µg/mL | 1.56 µg/mL | MIC (Candida albicans [2]): 1.56 µg/mL; MFC [20]: 25.3 µg/mL; MFC (Candida parapsilosis [7]): 50.7 µg/mL; MFC (Aspergillus fumigatus [21]): 50.7 µg/mL; MFC (Aspergillus fumigatus [9]): 50.7 µg/mL; MFC90 (Candida albicans [13]): 1.56 µg/mL; MFC (Candida albicans [13]): 1.56 µg/mL; MIC (Candida parapsilosis [14]): 0.79 µg/mL
11.8 µg/mL | 1.47 µg/mL | 1.47 µg/mL | 23.5 µg/mL | 23.5 µg/mL | 23.5 µg/mL | > 47.3 µg/mL | 0.975 µg/mL | 1.47 µg/mL | 1.47 µg/mL | 0.746 µg/mL | 0.75 µg/mL | 1.47 µg/mL | C=CCCCc1cc[n+](CCCCCCCCCCCC[n+]2ccc(CCCC=C)cc2)cc1.[Cl-].[Cl-] | 1.47 µg/mL | 5.87 µg/mL | 0.75 µg/mL | 5.87 µg/mL | 11.74 µg/mL | 2.94 µg/mL | 1.47 µg/mL | MIC (Candida albicans [2]): 1.28 µg/mL; MFC (Candida albicans [22]): 2.96 µg/mL; MFC (Candida parapsilosis [15]): 2.96 µg/mL; MFC (Nakaseomyces glabratus [5]): 3 µg/mL; MFC (Pichia kudriavzevii [18]): 11.8 µg/mL; MFC (Candida albicans [23]): 5.9 µg/mL; MFC (Candida tropicalis [12]): 5.9 µg/mL; MFC90 (Candida albicans [13]): 1.47 µg/mL; MFC (Candida albicans [13]): 0.75 µg/mL; MIC (Candida parapsilosis [14]): 1.48 µg/mL; MIC (Pichia kudriavzevii [19]): 11.8 µg/mL

Compound | MIC (Cryptococcus neoformans [1]) | MIC50 (Candida albicans [2]) | MIC90 (Candida albicans [2]) | MIC (Candida parapsilosis [4]) | MIC50 (Candida parapsilosis [4]) | MIC90 (Candida parapsilosis [4]) | MIC [6] | MIC (Nakaseomyces glabratus [10]) | MIC50 (Nakaseomyces glabratus [10]) | MIC90 (Nakaseomyces glabratus [10]) | MIC (Candida tropicalis [11]) | MIC50 (Candida tropicalis [11]) | MIC90 (Candida tropicalis [11]) | MFC50 [3] | MFC90 [3] | MFC [3] | MFC50 (Cryptococcus neoformans [8]) | MFC90 (Cryptococcus neoformans [8]) | MFC (Cryptococcus neoformans [8]) | MFC50 (Candida albicans [13]) | further results
CCCCCc1cc[n+](CCCCCCCCCCCC[n+]2ccc(CCCCC)c(C)c2)cc1C.[Cl-].[Cl-] | 0.79 µg/mL | 1.56 µg/mL | 1.56 µg/mL | 30.6 µg/mL | 24.9 µg/mL | 49.5 µg/mL | > 50.7 µg/mL | 0.642 µg/mL | 0.79 µg/mL | 0.79 µg/mL | 0.79 µg/mL | 0.79 µg/mL | 0.79 µg/mL | 0.79 µg/mL | 1.56 µg/mL | 0.39 µg/mL | 0.79 µg/mL | 12.45 µg/mL | 0.79 µg/mL | 1.56 µg/mL | MFC (Lomentospora prolificans): 6.83 µg/mL; MIC (Candida albicans [2]): 1.36 µg/mL; MFC (Aspergillus flavus): 50.7 µg/mL; MFC (Nakaseomyces glabratus [5]): 3.2 µg/mL; MFC (Exophiala spinifera): 1.58 µg/mL; MFC (Candida parapsilosis [7]): 50.7 µg/mL; MFC (Aspergillus fumigatus [9]): 50.7 µg/mL; MFC (Candida tropicalis [12]): 1.58 µg/mL; MFC90 (Candida albicans [13]): 1.56 µg/mL; MFC (Candida albicans [13]): 0.79 µg/mL; MIC (Candida parapsilosis [14]): 0.79 µg/mL
